ChEMBL document CHEMBL4619761, “Biosurfactants from Marine Cyanobacteria Collected in Sabah, Malaysia” (J Nat Prod, 2020)
The source made the active and inactive calls. No cut-off for these calls is given here.

Assays:
[1] = test system: MCF7; assay: Cytotoxicity against human MCF7 cells incubated for 72 hrs by MTT assay; type: functional, cell-based; details: MCF7, 72 h
[2] = Biosurfactant activity assessed as diameter of clear zone at 10 mg/ml by oil displacement assay; type: functional
Outline: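 Oil displacement assay as an indirect measure of surface activity: sample tested at 10 mg/mL and the clear-zone diameter measured. SDS and pluronic F-68 were run at the same concentration for reference.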

[3] = Biosurfactant activity assessed as Critical micelle concentration of compound; type: physicochemical
[4] = Biosurfactant activity assessed as reduction in surface tension of aqueous solution at 10 to 1200 ug/ml by ring method; type: functional
Outline: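 Surface tension of aqueous solutions (10−1200 μg/mL) measured by the ring method on a Du Noüy tensiometer with a platinum ring at 25 °C, in triplicate. The instrument was calibrated against pure H2O before each set. CMC was taken from the breakpoint of the surface tension versus log bulk concentration curve.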

[5] = test system: Amphibalanus amphitrite; assay: Antifouling activity against Amphibalanus amphitrite at 0.88 ug/ml; type: functional, organism-based

SMILES	Activity [2]	CMC [3]	IC50 [1]	Activity [4]	also measured
CCCCCCCCC(Cl)CCCC/C=C/CCC(=O)N(C)[C@H](CO)COC (stereo not given in full)			> 10 µg/mL		
COC[C@@H](COC(C)=O)N(C)C(=O)CC/C=C/CCCC[C@H](Cl)CCCCCCCCCl	90 mm		> 10 µg/mL		
COC[C@@H](COC(C)=O)N(C)C(=O)CC/C=C/CCCCC(Cl)CCCCCCCC(Cl)Cl (stereo not given in full)			> 10 µg/mL		

Further lines, with some results ahead:

Activity [2]	CMC [3]	SMILES	IC50 [1]	Activity [4]	also measured
84 mm		CCCCCCCCCCCCOS(=O)(=O)[O-].[Na+]			
	0.34 mM	COC[C@@H](CO)N(C)C(=O)CC/C=C/CCCC[C@H](Cl)CCCCCCCCCl		Active	
	0.78 mM	CCCCCCCCCCCCCCC/C=C(\C)C(=O)N[C@@H](CO)COC		Active	Activity [5]: Active
